Published values of several laboratories.
Lines come from different studies, so protocols differ.
DRD3: D(3) dopamine receptor (DRD3, Homo sapiens, UniProt P35462)
PDE10A: cAMP and cAMP-inhibited cGMP 3',5'-cyclic phosphodiesterase 10A (PDE10A, Homo sapiens, UniProt Q9Y233)
SLC6A3: Sodium-dependent dopamine transporter (SLC6A3, Homo sapiens, UniProt Q01959)

Cc1[nH]c(C)c(S(=O)(=O)Nc2ccc(Cl)c(Cl)c2Cl)c1C(=O)N1CCC(F)(F)C1
Emax (DRD3; β-arrestin recruitment, agonist; 90 min): 92%

c1ccc(-c2cccc(Cc3ccnc4cc(C5COC5)ccc34)c2)cc1
inhibition (PDE10A; enzyme activity, inhibitor, FP; 0.1 µM): 3%

Cc1[nH]c(C)c(S(=O)(=O)Nc2ccc(C(F)(F)F)c(Cl)c2)c1C(=O)N1CC(F)(F)C(F)(F)C1
Emax (DRD3; β-arrestin recruitment, agonist; 90 min): 100%

COc1cc2ncnc(Cc3cccc(Cl)c3)c2cc1OC
inhibition (PDE10A; enzyme activity, inhibitor, FP; 0.1 µM): 68%

Cc1[nH]c(C)c(S(=O)(=O)Nc2ccc(C(C)C)cc2)c1C(=O)N1CCCC1
Emax (DRD3; β-arrestin recruitment, agonist; 90 min): 96%

COc1ccc2c(Cc3ccc(OC)c(OC)c3)ccnc2c1
inhibition (PDE10A; enzyme activity, inhibitor, FP; 0.1 µM): 33%

Cc1[nH]c(C)c(S(=O)(=O)Nc2ccc(C(F)(F)F)c(Br)c2)c1C(=O)N1CCCC1
Emax (DRD3; β-arrestin recruitment, agonist; 90 min): 91%

CCOC(=O)[C@@]12C[C@@H]1[C@@H](n1cnc3c(NCCCCCc4ccccc4)nc(C#Cc4ccc(Cl)s4)nc31)[C@H](O)[C@@H]2O
inhibition (SLC6A3; transporter uptake, inhibitor, radiometric; HEK293; 10 µM): < 5%

CCCCC(=O)Nc1ccc(-c2ccc3ncn(CCC)c(=O)c3c2)cn1
remaining binding (Discoidin domain-containing receptor 2 (DDR2, Homo sapiens, UniProt Q16832); binding, competition with immobilised ligand; 0.5 µM): 100%

COc1cc2ncnc(Cc3cccc(-c4ccc(C)cc4)c3)c2cc1OC
inhibition (PDE10A; enzyme activity, inhibitor, FP; 0.1 µM): 78%

COc1ccc2oc(-c3ccc4nc(N)oc4c3)c/c(=N\c3ccccc3NC(=O)CCN)c2c1
remaining binding (AP2-associated protein kinase 1 (AAK1, Homo sapiens, UniProt Q2M2I8); binding; 1 µM): 98%

Cc1[nH]c(C)c(S(=O)(=O)Nc2ccc(C(F)(F)F)c(Cl)c2)c1C(=O)N1CCC(O)C1 (stereo not shown)
Emax (DRD3; β-arrestin recruitment, agonist; 90 min): 89%

CSc1nc(NCCC2CC2)c2ncn([C@H]3[C@H](O)[C@H](O)[C@@H]4C[C@@H]43)c2n1
inhibition (SLC6A3; ligand displacement, radioligand; 10 µM): 16%

C1=C/COCc2cc(ccc2OCCN2CCCC2)Nc2nccc(n2)-c2cccc(c2)COC/1
remaining binding (Calcium/calmodulin-dependent protein kinase type IV (CAMK4, Homo sapiens, UniProt Q16566); binding; 0.1 µM): 100%

OC[C@@]12C[C@@H]1[C@@H](n1cnc3c(NC(C4CCC4)C4CCC4)nc(C#Cc4ccc(Cl)s4)nc31)[C@H](O)[C@@H]2O
inhibition (SLC6A3; ligand displacement, radioligand; 10 µM): 78%

Cc1[nH]c(C)c(S(=O)(=O)Nc2ccc(C(=O)C(F)(F)F)c(Cl)c2)c1C(=O)N1CCC(F)(F)C1
Emax (DRD3; β-arrestin recruitment, agonist; 90 min): 96%

Cc1cc(O)c(-c2ccc([C@@H](C)CN(C)C)cc2)c2c1[nH]c(=O)c1sccc12
inhibition (Cyclin-dependent kinase 12 (CDK12, Homo sapiens, UniProt Q9NYV4); enzyme activity, inhibitor; 0.1 µM): 0.174%

COc1ccc(C(=O)c2ncnc3cc(OC)c(OC)cc23)cc1
inhibition (PDE10A; enzyme activity, inhibitor, FP; 0.1 µM): 39%

CCOC(=O)[C@@]12C[C@@H]1[C@@H](n1ccc3c(NCCCCCc4ccccc4)nc(C#Cc4ccccc4)nc31)[C@H](O)[C@@H]2O
inhibition (SLC6A3; ligand displacement, radioligand; 10 µM): 63%

COc1ccc2nccc(Cc3cccc(-c4ccc(CO)cc4)c3)c2c1
inhibition (PDE10A; enzyme activity, inhibitor, FP; 0.1 µM): 0%

CCOC(=O)[C@@]12C[C@@H]1[C@@H](n1ccc3c(NCCCCc4ccccc4)nc(C#Cc4ccccc4)nc31)[C@H](O)[C@@H]2O
inhibition (SLC6A3; ligand displacement, radioligand; 10 µM): 66%

COc1cc2ncnc(Cc3cccc(-c4ccc(CO)cc4)c3)c2cc1OC
inhibition (PDE10A; enzyme activity, inhibitor, FP; 0.1 µM): 66%

OC[C@@]12C[C@@H]1[C@@H](n1cnc3c(N[C@@H](C4CCC4)C4CC4)nc(C#Cc4ccc(Cl)s4)nc31)[C@H](O)[C@@H]2O
inhibition (SLC6A3; ligand displacement, radioligand; 10 µM): 80%

Cc1[nH]c(C)c(S(=O)(=O)Nc2ccc(Cl)c(C(F)(F)F)c2)c1C(=O)N1CCCC1
Emax (DRD3; β-arrestin recruitment, agonist; 90 min): 88%

N#CC[C@@]12C[C@@H]1[C@@H](n1cnc3c(NCCCCCc4ccccc4)nc(I)nc31)[C@H](O)[C@@H]2O
inhibition (SLC6A3; ligand displacement, radioligand; 10 µM): 23%

Cc1[nH]c(C)c(S(=O)(=O)Nc2ccc(C(F)(F)F)c(Cl)c2)c1C(=O)N1CCC(F)(F)C1
Emax (DRD3; β-arrestin recruitment, agonist; 90 min): 103%

CNC(=O)[C@@]12C[C@@H]1[C@@H](n1cnc3c(Nc4ccccc4)nc(C#Cc4ccc(Cl)s4)nc31)[C@H](O)[C@@H]2O
inhibition (SLC6A3; ligand displacement, radioligand; 10 µM): 84%

COc1ccc2c(Cc3ccc(OC)c(OC)c3)nccc2c1
inhibition (PDE10A; enzyme activity, inhibitor, FP; 0.1 µM): 25%
